Among the data in ChEMBL document CHEMBL4425160, “DABCO-catalyzed one-pot three component synthesis of dihydropyrano[3,2-c]chromene substituted quinazolines and their evaluation towards anticancer activity” (Bioorg Med Chem Lett, 2016) are IC50 and inhibition of growth values, retold here.

pIC50: −log10 of the molar value.

Assay [1] has as its system MDA-MB-231. Briefly: Cytotoxicity against human MDA-MB-231 cells assessed as cell growth inhibition after 48 hrs by MTT assay. The assay is classed as functional, cell-based. Conditions: MDA-MB-231, 48 h. The method, boiled down: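 Cells counted by trypan blue exclusion, seeded at 1×10^4 per well in DMEM with 10% FBS, and left 24 h. They were then exposed to a concentration series for 48 h at 37°C. Serum-free medium with MTT was added for 4 h, formazan was dissolved in DMSO, and A570 was read minus A690. IC50 was read from the 50% viability point versus DMSO+DMEM controls.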
(In general: Formazan colour is commonly taken as a measure of viable cells.)

Assay [2] has as its system MDA-MB-231. Briefly: Cytotoxicity against human MDA-MB-231 cells assessed as cell growth inhibition at 100 uM after 48 hrs by MTT assay. The assay is classed as functional. Conditions: MDA-MB-231, 48 h, read-out: GI. The procedure, abridged: (§1)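 MTT growth assay. 1×10^4 cells were seeded in DMEM with 10% FBS and incubated 24 h. Each compound was then applied at the stated single concentration for 48 h at 37°C, followed by MTT for 4 h. Formazan was solubilized in DMSO and absorbance read at 570 nm with 690 nm background subtraction. Inhibition is relative to control cells given DMSO+DMEM.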

Assay [3] deals with MDA-MB-231. The experiment in a line: Cytotoxicity against human MDA-MB-231 cells assessed as cell growth inhibition at 50 uM after 48 hrs by MTT assay. The assay is classed as functional. Conditions: MDA-MB-231, 48 h, read-out: GI. The procedure, abridged: as §1

Turning to `CCOC(=O)C1=C(N)Oc2c(c(=O)oc3c(Cl)cc(Cl)cc23)C1c1nc(OCc2ccccc2)c2ccccc2n1` (centres undefined), the pIC50 with MDA-MB-231 [1] is under 4.00.
Consider `CCOC(=O)C1=C(N)Oc2c(c(=O)oc3cc(OC)ccc23)C1c1nc(OCc2ccccc2)c2ccccc2n1` (centres undefined), for which the pIC50 in the assay with MDA-MB-231 [1] was under 4.00.
On to `CCOC(=O)C1=C(N)Oc2c(c(=O)oc3ccccc23)C1c1nc(OCc2ccccc2)c2ccccc2n1` (centres undefined), for which the pIC50 in the assay on MDA-MB-231 [1] is under 4.00.
Turning to `CCOC(=O)C1=C(N)Oc2c(c(=O)oc3ccc(F)cc23)C1c1nc(OCc2ccccc2)c2ccccc2n1` (centres undefined), in the assay on MDA-MB-231 [1], the pIC50 is under 4.00.
As to `CCOC(=O)C1=C(N)Oc2c(c(=O)oc3cc(OC)c(Cl)cc23)C1c1nc(OCc2ccccc2)c2ccccc2n1` (centres undefined), the pIC50 in the assay on MDA-MB-231 [1] was under 4.00.
Regarding `CCOC(=O)C1=C(N)Oc2c(c(=O)oc3cc(C)c(C)cc23)C1c1nc(OCc2ccccc2)c2ccccc2n1` (centres undefined), the pIC50 in the assay on MDA-MB-231 [1] is under 4.00.
With `CCOC(=O)C1=C(N)Oc2c(c(=O)oc3c(Br)cc(Cl)cc23)C1c1nc(OCc2ccccc2)c2ccccc2n1` (centres undefined), the inhibition of growth at 100 µM in the assay with MDA-MB-231 [2] is over 95%. Besides, the inhibition of growth at 50 µM in the assay with MDA-MB-231 [3] was determined as 80%. Also, the pIC50 in the assay on MDA-MB-231 [1] was 4.55.

A word on the pIC50: it is the negative decadic logarithm of the IC50, by convention in mol/L.
